Data: ChEMBL document CHEMBL4811225 (J Med Chem, 2021)
Where a SMILES comes first, the peptide text is derived from it. Bridges are numbered along the chain shown (N, C = ends).

Tests used:
[1] = molecular target: Neuronal acetylcholine receptor; alpha3/beta4 (Rattus norvegicus, UniProt P04757+P12392); type: cell-based, Oocyte
[2] = molecular target: Neuronal acetylcholine receptor; alpha4/beta2 (Rattus norvegicus, UniProt P09483+P12390); type: cell-based, Oocyte
[3] = molecular target: Nicotinic acetylcholine receptor alpha6/alpha3/beta4 (Rattus norvegicus, UniProt P04757+P12392+P43143); type: cell-based, Oocyte
Sequence of Nicotinic acetylcholine receptor alpha6/alpha3/beta4 (P04757 whole entry): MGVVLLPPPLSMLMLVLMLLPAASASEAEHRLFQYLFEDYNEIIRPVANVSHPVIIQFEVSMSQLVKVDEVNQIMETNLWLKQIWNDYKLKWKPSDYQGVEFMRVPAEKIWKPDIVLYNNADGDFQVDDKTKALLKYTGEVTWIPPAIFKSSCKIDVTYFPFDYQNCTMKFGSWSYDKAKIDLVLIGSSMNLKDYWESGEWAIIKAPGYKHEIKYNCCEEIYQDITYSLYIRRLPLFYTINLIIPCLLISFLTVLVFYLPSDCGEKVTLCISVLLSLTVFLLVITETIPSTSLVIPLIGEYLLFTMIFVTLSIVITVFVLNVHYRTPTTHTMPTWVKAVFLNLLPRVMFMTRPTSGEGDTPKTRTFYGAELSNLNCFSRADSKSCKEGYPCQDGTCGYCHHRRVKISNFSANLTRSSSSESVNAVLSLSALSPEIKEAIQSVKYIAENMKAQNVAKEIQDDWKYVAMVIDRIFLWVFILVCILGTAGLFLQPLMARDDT
Sequence of Nicotinic acetylcholine receptor alpha6/alpha3/beta4 (P12392 whole entry): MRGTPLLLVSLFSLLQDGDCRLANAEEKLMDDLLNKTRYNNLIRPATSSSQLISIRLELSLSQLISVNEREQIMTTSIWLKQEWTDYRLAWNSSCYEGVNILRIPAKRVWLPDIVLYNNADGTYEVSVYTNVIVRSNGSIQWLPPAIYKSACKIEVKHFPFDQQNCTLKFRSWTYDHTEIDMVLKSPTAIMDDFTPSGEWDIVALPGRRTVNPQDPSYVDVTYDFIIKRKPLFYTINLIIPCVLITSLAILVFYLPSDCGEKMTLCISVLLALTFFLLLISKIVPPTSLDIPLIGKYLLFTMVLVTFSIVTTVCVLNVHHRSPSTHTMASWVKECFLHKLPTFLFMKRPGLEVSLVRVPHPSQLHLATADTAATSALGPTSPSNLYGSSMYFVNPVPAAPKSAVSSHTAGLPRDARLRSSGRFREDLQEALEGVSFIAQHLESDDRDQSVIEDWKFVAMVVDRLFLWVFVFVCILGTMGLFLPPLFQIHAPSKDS
Sequence of Nicotinic acetylcholine receptor alpha6/alpha3/beta4 (P43143 whole entry): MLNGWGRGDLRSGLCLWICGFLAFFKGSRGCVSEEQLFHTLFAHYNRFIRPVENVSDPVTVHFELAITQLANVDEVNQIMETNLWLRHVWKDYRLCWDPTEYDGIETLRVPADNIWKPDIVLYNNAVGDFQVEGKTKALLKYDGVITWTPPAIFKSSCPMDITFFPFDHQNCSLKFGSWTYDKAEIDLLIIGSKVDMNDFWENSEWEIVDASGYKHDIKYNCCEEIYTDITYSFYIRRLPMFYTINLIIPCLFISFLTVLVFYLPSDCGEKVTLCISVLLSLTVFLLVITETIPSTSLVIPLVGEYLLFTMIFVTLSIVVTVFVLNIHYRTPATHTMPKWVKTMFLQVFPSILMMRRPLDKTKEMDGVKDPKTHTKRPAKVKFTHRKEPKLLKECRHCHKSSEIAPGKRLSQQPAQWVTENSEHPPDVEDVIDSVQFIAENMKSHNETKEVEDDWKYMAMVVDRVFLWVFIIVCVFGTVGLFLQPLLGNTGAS

[4] = molecular target: Neuronal acetylcholine receptor subunit alpha-7 (Rattus norvegicus, UniProt Q05941); type: cell-based, Oocyte
Sequence of Neuronal acetylcholine receptor subunit alpha-7 (Rattus norvegicus, UniProt Q05941) (Q05941 whole entry): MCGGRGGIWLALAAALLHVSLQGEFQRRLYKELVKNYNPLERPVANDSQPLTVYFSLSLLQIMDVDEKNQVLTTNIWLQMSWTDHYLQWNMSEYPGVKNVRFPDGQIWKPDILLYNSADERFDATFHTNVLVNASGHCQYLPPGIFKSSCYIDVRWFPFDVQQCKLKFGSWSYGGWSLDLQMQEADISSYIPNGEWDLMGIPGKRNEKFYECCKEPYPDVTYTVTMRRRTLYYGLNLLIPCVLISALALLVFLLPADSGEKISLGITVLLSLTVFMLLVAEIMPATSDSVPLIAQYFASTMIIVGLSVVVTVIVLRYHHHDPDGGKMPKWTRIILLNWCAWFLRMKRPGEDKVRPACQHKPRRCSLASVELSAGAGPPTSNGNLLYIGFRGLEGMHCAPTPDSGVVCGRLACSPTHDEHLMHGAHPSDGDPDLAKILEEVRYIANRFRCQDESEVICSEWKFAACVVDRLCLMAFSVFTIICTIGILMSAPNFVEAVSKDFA

[5] = molecular target: Neuronal acetylcholine receptor; alpha4/beta4 (Rattus norvegicus, UniProt P09483+P12392); type: cell-based, Oocyte
[6] = molecular target: Nicotinic acetylcholine receptor alpha6/alpha3/beta2/beta3 (Rattus norvegicus, UniProt P04757+P12390+P12391+P43143); type: cell-based, Oocyte
[7] = molecular target: Neuronal acetylcholine receptor; alpha3/beta2 (Rattus norvegicus, UniProt P04757+P12390); type: cell-based, Oocyte
Sequence of Neuronal acetylcholine receptor; alpha3/beta2 (Rattus norvegicus, UniProt P04757+P12390) (P04757 whole entry): as the sequence (P04757 whole entry) above
Sequence of Neuronal acetylcholine receptor; alpha3/beta2 (Rattus norvegicus, UniProt P04757+P12390) (P12390 whole entry): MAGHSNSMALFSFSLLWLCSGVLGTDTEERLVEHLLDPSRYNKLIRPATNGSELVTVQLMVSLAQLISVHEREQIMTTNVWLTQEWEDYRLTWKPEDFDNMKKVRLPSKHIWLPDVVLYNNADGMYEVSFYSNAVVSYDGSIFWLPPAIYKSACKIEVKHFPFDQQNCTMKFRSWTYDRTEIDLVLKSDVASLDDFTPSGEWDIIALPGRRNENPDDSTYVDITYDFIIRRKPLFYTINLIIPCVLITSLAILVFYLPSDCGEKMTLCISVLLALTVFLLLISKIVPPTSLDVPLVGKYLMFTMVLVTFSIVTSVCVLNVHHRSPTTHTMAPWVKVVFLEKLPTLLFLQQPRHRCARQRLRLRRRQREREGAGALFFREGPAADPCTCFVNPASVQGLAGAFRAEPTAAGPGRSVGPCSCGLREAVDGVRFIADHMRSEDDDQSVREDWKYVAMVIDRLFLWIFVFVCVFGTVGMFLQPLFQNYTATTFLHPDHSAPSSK

[8] = species: Rattus norvegicus; experiment: Selectivity ratio of IC50 for rat alpha3beta4 nAChR to IC50 for rat alpha6/alpha3beta4 nAChR
Method in brief: (§1)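 Ratio of each subtype's IC50, from TEVC inhibition of ACh-evoked currents in X. laevis oocytes, to the IC50 at the same species' α6/α3β4 nAChR; IC50 values with 95% CI, n = number of oocytes.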

[9] = molecular target: Neuronal acetylcholine receptor; alpha2/beta4 (Rattus norvegicus, UniProt P12389+P12392); experiment: Inhibition of rat alpha2beta4 nAChR expressed in Xenopus laevis oocytes assessed as inhibition of acetylcholine-induced current response by two-electrode voltage-clamp method; type: cell-based, Oocyte
Method in brief: (§2)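 TEVC on stage IV–V oocytes 1–5 days after equal-ratio cRNA injection (α2β4, α3β4, α4β4, α7). ACh 300 μM, 1 s pulses at 60 s intervals under frog saline perfusion. Peptide perfused to 1 μM, normalized to average of three control responses; higher concentrations by 5 min static bath. IC50 with 95% CI, n oocytes.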

[10] = molecular target: Neuronal acetylcholine receptor; alpha3/alpha6/beta2/beta3 (Homo sapiens, UniProt P17787+P32297+Q05901+Q15825); experiment: Inhibition of human alpha6/alpha3beta2beta3 nAChR expressed in Xenopus laevis oocytes assessed as inhibition of acetylcholine-induced current response by two-electrode voltage-clamp method; type: cell-based, Oocyte
Method in brief: (§3)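 Two-electrode voltage clamp of stage IV–V oocytes 1–5 days after equal-ratio cRNA injection; ACh 100 μM (β2-containing subtypes, α9α10), 1 s every 60 s in frog saline. Peptide perfused up to 1 μM, responses normalized to mean of three control responses; above 1 μM, 5 min static bath. IC50 with 95% CI; n = oocytes.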

[11] = species: Homo sapiens; experiment: Selectivity ratio of IC50 for human alpha9alpha10 nAChR to IC50 for human alpha6/alpha3beta4 nAChR
Method in brief: as §1

[12] = species: Rattus norvegicus; experiment: Selectivity ratio of IC50 for rat alpha4beta4 nAChR to IC50 for rat alpha6/alpha3beta4 nAChR
Method in brief: as §1

[13] = species: Homo sapiens; experiment: Selectivity ratio of IC50 for human alpha2beta2 nAChR to IC50 for human alpha6/alpha3beta4 nAChR
Method in brief: as §1

[14] = species: Rattus norvegicus; experiment: Selectivity ratio of IC50 for rat alpha2beta2 nAChR to IC50 for rat alpha6/alpha3beta4 nAChR
Method in brief: as §1

[15] = molecular target: Neuronal acetylcholine receptor; alpha2/beta4 (Rattus norvegicus) (UniProt P12389+P12392); experiment: Inhibition of rat alpha2beta4 nAChR expressed in Xenopus laevis oocytes assessed as inhibition of acetylcholine-induced current response at 10 uM by two-electrode voltage-clamp method relative to control; type: cell-based; details: Oocyte
Method in brief: (§4)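 Stage IV–V X. laevis oocytes expressing equal-ratio cRNAs of α2β4, α3β4, α4β4 or α7 subunits; TEVC 1–5 days after injection. ACh 300 μM, 1 s at 60 s intervals. 10 μM peptide as 5 min static bath, normalized to ACh response after 5 min bath of control saline; mean ± SD, n = 4.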

[16] = species: Homo sapiens; experiment: Selectivity ratio of IC50 for human alpha4beta2 nAChR to IC50 for human alpha6/alpha3beta4 nAChR
Method in brief: as §1

[17] = species: Rattus norvegicus; experiment: Selectivity ratio of IC50 for rat alpha2beta4 nAChR to IC50 for rat alpha6/alpha3beta4 nAChR
Method in brief: as §1

[18] = molecular target: Neuronal acetylcholine receptor; alpha4/beta4 (Rattus norvegicus) (UniProt P09483+P12392); experiment: Inhibition of rat alpha4beta4 nAChR expressed in Xenopus laevis oocytes assessed as inhibition of acetylcholine-induced current response at 10 uM by two-electrode voltage-clamp method relative to control; type: cell-based; details: Oocyte
Method in brief: as §4

[19] = molecular target: Neuronal acetylcholine receptor; alpha2/beta2 (Rattus norvegicus, UniProt P12389+P12390); experiment: Inhibition of rat alpha2beta2 nAChR expressed in Xenopus laevis oocytes assessed as inhibition of acetylcholine-induced current response by two-electrode voltage-clamp method; type: cell-based, Oocyte
Method in brief: as §3

[20] = molecular target: Neuronal acetylcholine receptor; alpha3/beta4 (Homo sapiens, UniProt P30926+P32297); experiment: Inhibition of human alpha3beta4 nAChR expressed in Xenopus laevis oocytes assessed as inhibition of acetylcholine-induced current response by two-electrode voltage-clamp method; type: cell-based, Oocyte
Method in brief: as §2

[21] = molecular target: Nicotinic acetylcholine receptor alpha9/alpha10 (Rattus norvegicus, UniProt P43144+Q9JLB5); experiment: Inhibition of rat alpha9alpha10 nAChR expressed in Xenopus laevis oocytes assessed as inhibition of acetylcholine-induced current response by two-electrode voltage-clamp method; type: cell-based, Oocyte
Method in brief: as §3

[22] = species: Rattus norvegicus; experiment: Selectivity ratio of IC50 for rat alpha4beta2 nAChR to IC50 for rat alpha6/alpha3beta4 nAChR
Method in brief: as §1

[23] = Inhibition of human alpha4beta4 nAChR expressed in Xenopus laevis oocytes assessed as inhibition of acetylcholine-induced current response by two-electrode voltage-clamp method; type: cell-based; details: Oocyte
Method in brief: as §2

[24] = molecular target: Neuronal acetylcholine receptor; alpha9/alpha10 (Homo sapiens, UniProt Q9GZZ6+Q9UGM1); experiment: Inhibition of human alpha9alpha10 nAChR expressed in Xenopus laevis oocytes assessed as inhibition of acetylcholine-induced current response by two-electrode voltage-clamp method; type: cell-based, Oocyte
Method in brief: as §3

[25] = species: Homo sapiens; experiment: Selectivity ratio of IC50 for human alpha4beta4 nAChR to IC50 for human alpha6/alpha3beta4 nAChR
Method in brief: as §1

[26] = tested on: Oocyte; experiment: Inhibition of human alpha4beta4 nAChR expressed in Xenopus laevis oocytes assessed as inhibition of acetylcholine-induced current response at 10 uM by two-electrode voltage-clamp method relative to control; type: cell-based
Method in brief: as §4

[27] = species: Homo sapiens; experiment: Selectivity ratio of IC50 for human alpha6/alpha3beta2beta3 nAChR to IC50 for human alpha6/alpha3beta4 nAChR
Method in brief: as §1

[28] = molecular target: Neuronal acetylcholine receptor subunit alpha-7 (Homo sapiens, UniProt P36544); experiment: Inhibition of human alpha7 nAChR expressed in Xenopus laevis oocytes assessed as inhibition of acetylcholine-induced current response by two-electrode voltage-clamp method; type: cell-based, Oocyte
Sequence of Neuronal acetylcholine receptor subunit alpha-7 (Homo sapiens, UniProt P36544) (P36544 whole entry): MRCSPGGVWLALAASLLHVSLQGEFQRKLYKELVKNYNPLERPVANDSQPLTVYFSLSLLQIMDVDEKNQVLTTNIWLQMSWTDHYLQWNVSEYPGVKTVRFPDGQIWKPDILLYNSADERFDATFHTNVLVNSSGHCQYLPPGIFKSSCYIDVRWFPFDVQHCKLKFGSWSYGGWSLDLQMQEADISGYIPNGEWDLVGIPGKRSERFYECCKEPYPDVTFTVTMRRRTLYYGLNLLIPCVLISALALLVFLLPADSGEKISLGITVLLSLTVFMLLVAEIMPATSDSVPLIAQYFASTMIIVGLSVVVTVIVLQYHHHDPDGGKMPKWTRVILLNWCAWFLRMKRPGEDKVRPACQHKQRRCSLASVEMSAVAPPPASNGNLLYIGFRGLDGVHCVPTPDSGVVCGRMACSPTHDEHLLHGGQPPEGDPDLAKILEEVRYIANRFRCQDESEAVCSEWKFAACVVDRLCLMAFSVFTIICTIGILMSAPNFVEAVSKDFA
Method in brief: as §2

[29] = species: Homo sapiens; experiment: Selectivity ratio of IC50 for human alpha2beta4 nAChR to IC50 for human alpha6/alpha3beta4 nAChR
Method in brief: as §1

[30] = molecular target: Neuronal acetylcholine receptor; alpha2/beta2 (Homo sapiens, UniProt P17787+Q15822); experiment: Inhibition of human alpha2beta2 nAChR expressed in Xenopus laevis oocytes assessed as inhibition of acetylcholine-induced current response by two-electrode voltage-clamp method; type: cell-based, Oocyte
Method in brief: as §3

[31] = molecular target: Neuronal acetylcholine receptor; alpha4/beta2 (Homo sapiens, UniProt P17787+P43681); experiment: Inhibition of human alpha4beta2 nAChR expressed in Xenopus laevis oocytes assessed as inhibition of acetylcholine-induced current response by two-electrode voltage-clamp method; type: cell-based, Oocyte
Method in brief: as §3

[32] = molecular target: Neuronal acetylcholine receptor; alpha3/beta2 (Homo sapiens, UniProt P17787+P32297); experiment: Inhibition of human alpha3beta2 nAChR expressed in Xenopus laevis oocytes assessed as inhibition of acetylcholine-induced current response by two-electrode voltage-clamp method; type: cell-based, Oocyte
Method in brief: as §3

Sequence of Neuronal acetylcholine receptor; alpha4/beta2 (Rattus norvegicus, UniProt P09483+P12390) (P09483 whole entry): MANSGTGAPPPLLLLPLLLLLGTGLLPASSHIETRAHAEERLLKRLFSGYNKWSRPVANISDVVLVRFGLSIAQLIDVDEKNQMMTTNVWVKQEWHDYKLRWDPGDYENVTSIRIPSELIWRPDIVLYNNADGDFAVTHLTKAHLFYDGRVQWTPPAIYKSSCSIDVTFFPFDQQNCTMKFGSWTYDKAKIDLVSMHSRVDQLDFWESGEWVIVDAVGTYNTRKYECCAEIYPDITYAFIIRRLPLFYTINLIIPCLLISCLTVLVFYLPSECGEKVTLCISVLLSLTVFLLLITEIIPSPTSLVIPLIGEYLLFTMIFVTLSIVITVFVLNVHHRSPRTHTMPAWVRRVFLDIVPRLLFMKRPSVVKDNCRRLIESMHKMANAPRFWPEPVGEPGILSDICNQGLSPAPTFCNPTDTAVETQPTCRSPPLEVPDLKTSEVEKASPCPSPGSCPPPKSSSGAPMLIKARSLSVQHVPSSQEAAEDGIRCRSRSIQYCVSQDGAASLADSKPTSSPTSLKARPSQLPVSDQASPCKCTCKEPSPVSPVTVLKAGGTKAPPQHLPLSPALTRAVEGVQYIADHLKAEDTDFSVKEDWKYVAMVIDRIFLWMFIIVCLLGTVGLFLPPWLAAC
Sequence of Neuronal acetylcholine receptor; alpha4/beta2 (Rattus norvegicus, UniProt P09483+P12390) (P12390 whole entry): as the sequence (P12390 whole entry) above

CC(C)C[C@@H]1NC(=O)[C@H](C)NC(=O)[C@@H]2CCCN2C(=O)[C@H](CCC(=O)O)NC(=O)[C@H](CCCNC(=N)N)NC(=O)[C@H](C)NC(=O)[C@H](Cc2cnc[nH]2)NC(=O)[C@@H]2CSSC[C@H](NC(=O)CN)C(=O)N[C@@H](CSSC[C@@H](C(N)=O)NC1=O)C(=O)N[C@@H](CO)C(=O)N[C@@H](Cc1cnc[nH]1)C(=O)N1CCC[C@H]1C(=O)N[C@@H](Cc1cnc[nH]1)C(=O)N2 (H-GCCSHPHCHAREPALC-NH2; disulfide 2-8, 3-16)
IC50 [1]: > 10 µM
IC50 [2]: > 10 µM
IC50 [3]: 0.0438 µM
IC50 [4]: > 10 µM
IC50 [5]: > 10 µM
IC50 [6]: 0.0438 µM
IC50 [7]: > 10 µM

CC(C)C[C@@H]1NC(=O)[C@H](C)NC(=O)[C@H](CCCNC(=N)N)NC(=O)[C@H](Cc2cnc[nH]2)NC(=O)[C@H](CCCNC(=N)N)NC(=O)[C@H](C)NC(=O)[C@H](CCCNC(=N)N)NC(=O)[C@@H]2CSSC[C@H](NC(=O)CN)C(=O)N[C@@H](CSSC[C@@H](C(N)=O)NC1=O)C(=O)N[C@@H](CO)C(=O)N[C@@H](Cc1cnc[nH]1)C(=O)N1CCC[C@H]1C(=O)N[C@@H](C(C)C)C(=O)N2 (H-GCCSHPVCRARHRALC-NH2; disulfide 2-8, 3-16)
IC50 [1]: > 10 µM
Ratio IC50 [8]: > 3180
IC50 [2]: > 10 µM
IC50 [9]: > 10 µM
IC50 [3]: > 10 µM
IC50 [4]: 3.94 µM
IC50 [10]: 0.00555 µM
Ratio IC50 [11]: 104
Ratio IC50 [12]: > 3180
Ratio IC50 [13]: > 1800
Ratio IC50 [14]: > 3180
inhibition [15]: 85%
Ratio IC50 [16]: > 1800
Ratio IC50 [17]: > 3180
IC50 [6]: 0.00314 µM
inhibition [18]: 82%
IC50 [19]: > 10 µM
IC50 [7]: 9.51 µM
IC50 [20]: 9.06 µM
IC50 [21]: 0.667 µM
Ratio IC50 [22]: > 3180
IC50 [23]: > 10 µM
IC50 [24]: 0.576 µM
Ratio IC50 [25]: > 1800
inhibition [26]: 92%
Ratio IC50 [27]: 1
IC50 [28]: 5.56 µM
Ratio IC50 [29]: > 1800
IC50 [30]: > 10 µM
IC50 [31]: > 10 µM
IC50 [32]: 12.2 µM
